The values below come from ChEMBL document CHEMBL4130626, “α-Arylidene Diacylglycerol-Lactones (DAG-Lactones) as Selective Ras Guanine-Releasing Protein 3 (RasGRP3) Ligands” (J Med Chem, 2018).

By EC50 is commonly meant the concentration needed to bring the measured effect to its halfway point. The Ki is the equilibrium dissociation constant of an inhibitor or competing ligand from its target.

Experiment [1] concerns the target T1, Protein kinase C delta type (Homo sapiens, UniProt Q05655). Description: Activation of PKCdelta (unknown origin) expressed in HEK293 cells harboring GFP-tagged RasGRP3 assessed as phosphorylation at ser299 residues after 30 mins by immunoblot method. In kind it is cell-based. In a few lines:
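Cells are GFP-RasGRP3-transfected HEK293, grown in EMEM + 10% FBS. Exposed 30 min at 37 °C, 5% CO2, to half-log concentrations up to 10 µM, 1000 nM PMA or DMSO. Lysed in RIPA with protease and phosphatase inhibitors. 50 µg protein run on 10% SDS-PAGE and blotted for phospho-PKCδ S299; anti-GFP used as loading control. Signal normalised to 1000 nM PMA. EC50 is the mean of n = 3.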
Background: A western blot detects proteins with antibodies after separation by electrophoresis.

Experiment [2] addresses Protein kinase C alpha type (Homo sapiens, UniProt P17252). Description: Displacement of [3H]PDBu from full length recombinant human PKCalpha expressed in baculovirus expression system after 5 mins by scintillation counting. In a few lines:
(§1)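 Competition of [3H]PDBu binding by polyethylene glycol precipitation, with 100 µg/ml phosphatidylserine and ≤0.003% Triton X-100, 5 min at 37 °C. Proteins: full-length purified human PKCα, PKCε; full-length RasGRP1; MBP-RasGRP3 from E. coli BL21(DE3) induced with 0.3 mM IPTG 6 h at room temperature. Ki mean ± SEM of ≥2 experiments, triplicate points.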

The species entered for experiment [3] is Homo sapiens. Put plainly: Selectivity ratio of EC50 for PKCdelta (unknown origin) expressed in human LNCAP cells harboring GFP-tagged RasGRP1 to EC50 for GFP-tagged RasGRP1 (unknown origin) expressed in human LNCAP cells assessed as ERK1/2 phosphorylation. The experiment is classed as cell-based.
The target in experiment [4] is T2, Ras guanyl-releasing protein 3 (Homo sapiens) (UniProt Q8IV61).
T2 sequence (whole entry): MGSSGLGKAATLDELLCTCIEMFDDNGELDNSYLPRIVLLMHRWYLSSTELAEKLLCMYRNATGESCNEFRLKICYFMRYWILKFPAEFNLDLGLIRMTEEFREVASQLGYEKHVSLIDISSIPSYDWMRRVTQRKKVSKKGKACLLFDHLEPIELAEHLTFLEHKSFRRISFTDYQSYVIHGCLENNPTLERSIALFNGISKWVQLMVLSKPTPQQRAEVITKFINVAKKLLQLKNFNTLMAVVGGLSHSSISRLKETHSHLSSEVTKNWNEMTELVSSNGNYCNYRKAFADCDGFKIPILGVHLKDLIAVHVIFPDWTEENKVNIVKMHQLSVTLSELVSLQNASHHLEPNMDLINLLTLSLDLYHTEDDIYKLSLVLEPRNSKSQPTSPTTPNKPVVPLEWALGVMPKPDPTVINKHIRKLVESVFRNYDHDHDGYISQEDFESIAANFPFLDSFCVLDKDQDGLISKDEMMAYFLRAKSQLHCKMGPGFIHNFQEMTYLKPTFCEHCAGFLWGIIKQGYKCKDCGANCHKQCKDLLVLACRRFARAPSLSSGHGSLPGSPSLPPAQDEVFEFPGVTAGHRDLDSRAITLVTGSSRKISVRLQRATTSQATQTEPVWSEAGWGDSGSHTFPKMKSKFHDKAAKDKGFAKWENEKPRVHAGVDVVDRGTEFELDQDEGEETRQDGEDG
Put plainly: Displacement of [3H]PDBu from full length MBP-tagged human RasGRP3 expressed in Escherichia coli BL21 (DE3) after 5 mins in presence of phosphatidylserine by scintillation counting. Summed up: as §1
A general note: Loss of bound radioactivity is the signal in a displacement assay; it reports binding, not function.

Experiment [5] deals with T3, RAS guanyl-releasing protein 1 (Homo sapiens, UniProt O95267).
T3 sequence (O95267 whole entry): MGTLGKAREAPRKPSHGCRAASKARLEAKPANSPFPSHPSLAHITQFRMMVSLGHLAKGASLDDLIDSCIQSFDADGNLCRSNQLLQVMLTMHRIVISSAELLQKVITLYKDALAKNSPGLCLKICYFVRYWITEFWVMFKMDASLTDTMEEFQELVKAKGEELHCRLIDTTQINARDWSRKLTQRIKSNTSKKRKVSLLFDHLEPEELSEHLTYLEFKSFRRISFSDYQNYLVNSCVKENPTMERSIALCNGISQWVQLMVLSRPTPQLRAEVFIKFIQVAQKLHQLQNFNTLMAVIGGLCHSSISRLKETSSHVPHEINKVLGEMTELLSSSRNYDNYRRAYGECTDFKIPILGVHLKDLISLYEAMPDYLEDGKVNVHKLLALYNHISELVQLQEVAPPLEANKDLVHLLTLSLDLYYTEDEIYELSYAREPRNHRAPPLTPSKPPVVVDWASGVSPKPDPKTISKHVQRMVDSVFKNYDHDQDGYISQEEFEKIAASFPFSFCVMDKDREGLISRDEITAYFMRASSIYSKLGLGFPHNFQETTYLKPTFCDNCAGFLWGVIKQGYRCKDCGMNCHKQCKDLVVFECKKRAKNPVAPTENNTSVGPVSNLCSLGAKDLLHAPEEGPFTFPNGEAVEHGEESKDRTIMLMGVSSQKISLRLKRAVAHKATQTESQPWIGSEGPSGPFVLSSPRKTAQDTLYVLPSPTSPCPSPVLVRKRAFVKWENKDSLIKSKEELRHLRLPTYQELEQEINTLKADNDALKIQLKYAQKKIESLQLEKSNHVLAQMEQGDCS
Description: Activation of GFP-tagged RasGRP1 (unknown origin) expressed in human LNCAP cells assessed as ERK1/2 phosphorylation after 30 mins by immunoblot method. The experiment is classed as cell-based. Summed up: (§2)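 Cells expressing GFP-RasGRP1/3 (HEK293 or LNCaP, 48 h after plating, transfected; expression checked by fluorescence 24-48 h later) or Ramos with endogenous RasGRP3 treated with half-log increasing concentrations (max 10 µM), 1000 nM PMA or DMSO, 37 °C, 30 min, 5% CO2. RasGTP by Raf1 RBD bead pulldown and anti-Pan-Ras immunoblot; pERK by western blot. Band intensities normalized to 1000 nM PMA; EC50 from n = 3.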

For experiment [6], the target named is T4, Ras guanyl-releasing protein 3 (Homo sapiens, UniProt Q8IV61).
T4 sequence (Q8IV61 whole entry): T2 sequence (whole entry)
Description: Activation of GFP-tagged RasGRP3 (unknown origin) expressed in human LNCAP cells after 30 mins by immunoblot method. In kind it is cell-based. Summed up:
as §2

For experiment [7], the species on record is Homo sapiens. Description: Selectivity ratio of EC50 for PKCdelta (unknown origin) expressed in human LNCAP cells harboring GFP-tagged RasGRP3 to EC50 for GFP-tagged RasGRP3 (unknown origin) expressed in human LNCAP cells assessed as ERK1/2 phosphorylation. In kind it is cell-based.
Experiment [8] has as its target T1, Protein kinase C delta type. Put plainly: Activation of PKCdelta (unknown origin) expressed in HEK293 cells harboring GFP-tagged RasGRP1 assessed as phosphorylation at ser299 residues after 30 mins by immunoblot method. In kind it is cell-based. Summed up:
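PKCδ activation read as phospho-S299 on western blots of lysates (50 µg protein, 10% SDS-PAGE, milk blocking, anti-PKCδS299 overnight). Cells: GFP-RasGRP1/3-transfected HEK293 or LNCaP, or Ramos, treated 30 min at 37 °C with half-log doses (maximum 10 µM), 1000 nM PMA or DMSO. Scanned intensities normalized to 1000 nM PMA; EC50 mean ± SEM, n = 3; values above 10 µM extrapolated.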

The structures appear in SMILES notation. Activity calls are given as the source filed them. No cut-off for these calls is given here.

T1 sequence (Q05655 whole entry): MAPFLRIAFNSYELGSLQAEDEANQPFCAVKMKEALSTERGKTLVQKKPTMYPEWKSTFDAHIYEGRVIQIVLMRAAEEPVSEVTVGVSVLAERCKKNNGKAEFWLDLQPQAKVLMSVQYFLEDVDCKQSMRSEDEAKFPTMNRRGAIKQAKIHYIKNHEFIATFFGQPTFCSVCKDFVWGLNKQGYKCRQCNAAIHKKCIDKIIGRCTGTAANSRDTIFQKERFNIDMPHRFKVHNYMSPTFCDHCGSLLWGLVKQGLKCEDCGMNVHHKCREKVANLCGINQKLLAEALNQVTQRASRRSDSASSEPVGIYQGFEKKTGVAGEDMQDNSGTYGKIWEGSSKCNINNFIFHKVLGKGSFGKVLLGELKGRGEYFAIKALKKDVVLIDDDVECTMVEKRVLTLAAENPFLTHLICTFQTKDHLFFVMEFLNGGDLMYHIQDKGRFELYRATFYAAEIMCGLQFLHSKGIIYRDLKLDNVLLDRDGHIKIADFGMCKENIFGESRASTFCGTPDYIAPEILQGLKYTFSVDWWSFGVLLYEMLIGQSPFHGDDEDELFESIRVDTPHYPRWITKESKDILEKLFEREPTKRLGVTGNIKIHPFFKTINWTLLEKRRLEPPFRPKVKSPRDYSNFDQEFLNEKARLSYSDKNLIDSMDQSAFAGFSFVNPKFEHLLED

Consider `Cn1cc(/C=C2\CC(CO)(COC(=O)C(C)(C)C)OC2=O)c2ccccc21` (stereo not drawn), for which the 50% effective concentration (EC50) is 16.9 µM in experiment [1], 3.73 µM in experiment [5], 0.64 µM in experiment [6] and 12.6 µM in experiment [8]. Moreover, the Ki in experiment [2] stood at 0.127 µM. The Ratio EC50 in the experiment filed under Homo sapiens [3] worked out at 2.2; in the experiment filed under Homo sapiens [7], 2.8. In addition, the inhibition result in experiment [4] was “Active”.
